These results are taken from ChEMBL document CHEMBL3351252, “Design, synthesis, and structure-activity relationship studies of a series of [4-(4-carboxamidobutyl)]-1-arylpiperazines: insights into structural features contributing to dopamine D3 versus D2 receptor subtype selectivity” (J Med Chem, 2014).

Assay [1] has as its target T1, D(2) dopamine receptor (Homo sapiens, UniProt P14416). The assay is described as follows: Inverse agonist activity at human D2LR expressed in CHO-K1 cells assessed as inhibition of basal activity by beta-galactosidase based beta-arrestin recruitment assay. In kind it is cell-based. In outline:
(§1)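 CHO-K1 cells expressing human D2L receptor, β-arrestin/β-galactosidase fragment-complementation assay. Cells plated 2500/well and grown 48 h at 37 °C. Test compounds given at 11 half-log points from 5 μM, 120 min at 37 °C. Detection reagent added and chemiluminescence read. Results given as % stimulation or inhibition of basal luminescence. Compounds counterscreened for β-gal inhibition.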

Assay [2] deals with T1, D(2) dopamine receptor. The assay is described as follows: Agonist activity at human D2LR expressed in CHO-K1 cells assessed as stimulation of basal activity by beta-galactosidase based beta-arrestin recruitment assay. Type of assay: cell-based. The method in brief:
as §1
Background: Arrestin recruitment assays detect the binding of arrestin to an activated receptor.

For assay [3], the species on record is Homo sapiens. The assay can be described thus: Selectivity index, ratio of IC50 for human D2LR to IC50 for human D3R by beta-galactosidase based beta-arrestin recruitment assay.
Assay [4] is filed under the species Homo sapiens. The assay is described as follows: Selectivity index, ratio of Ki for human D2LR to Ki or human D3R.
Assay [5] has as its target T2, D(3) dopamine receptor (Homo sapiens, UniProt P35462). The assay is described as follows: Displacement of [125I]IABN from wild type human D3R expressed in HEK293 cell membranes by gamma counting method. The method in brief:
(§2)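 Membranes from HEK 293 cells stably expressing receptor, prepared in 50 mM Tris-HCl pH 7.4/10 mM EDTA/150 mM NaCl and stored at −80 °C. […] Nonspecific binding defined with 2 μM (+)-butaclamol. Filtered, gamma counted. IC50 from single-site nonlinear regression, converted to Ki.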
Background: In a radioligand displacement assay an active substance lowers the binding of a labelled ligand.

Assay [6] has as its target T1, D(2) dopamine receptor. The assay is described as follows: Displacement of [125I]IABN from wild type human D2R expressed in HEK293 cell membranes by gamma counting method.
Assay [7] has as its target T2, D(3) dopamine receptor. The assay is described as follows: Displacement of [125I]IABN from chimeric human D3 receptor possessing extracellular loop II of D2 receptor expressed in HEK293 cell membranes by gamma counting method. In outline: as §2
Assay [8] addresses T1, D(2) dopamine receptor. The assay is described as follows: Displacement of [125I]IABN from chimeric human D2 receptor possessing extracellular loop II of D3 receptor expressed in HEK293 cell membranes by gamma counting method.
Assay [9] deals with D(3) dopamine receptor (Homo sapiens, UniProt P35462, S182I). The assay can be described thus: Displacement of [125I]IABN from human D3R S182I mutant expressed in HEK293 cell membranes by gamma counting method. The method in brief: as §2
Assay [10] concerns the target D(3) dopamine receptor (Homo sapiens, UniProt P35462, E90A). The assay is described as follows: Displacement of [125I]IABN from human D3R E90A mutant expressed in HEK293 cell membranes by gamma counting method. In outline:
as §2

Assay [11] has as its target D(3) dopamine receptor (Homo sapiens, UniProt P35462, E90Q). The assay can be described thus: Displacement of [125I]IABN from human D3R E90Q mutant expressed in HEK293 cell membranes by gamma counting method. In outline:
as §2

The target in assay [12] is T1, D(2) dopamine receptor. The assay is described as follows: Agonist activity against human D2R expressed in HEK293 cells assessed as inhibition of forskolin-induced adenyl cyclase activity at 10 times Ki relative to quinpirole. In kind it is functional, cell-based. The method in brief: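 Whole HEK 293 cells expressing human D2R, prelabelled with [2,8-3H]adenine for 75 min at 37 °C, then given 0.1 mM IBMX. […] Stopped with TCA. [3H]cAMP separated on Dowex/alumina. Inhibition normalized to 1 μM quinpirole. Mean ± SEM of ≥3 experiments.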

The target in assay [13] is T1, D(2) dopamine receptor. The following applies: CHO-K1, 500 nM.
Assay [14] has as its target T2, D(3) dopamine receptor. The assay can be described thus: Antagonist activity against D3R in human U2OS cells assessed as inhibition of (+)-PD128907-induced beta-arrestin translocation by beta-galactosidase based beta-arrestin recruitment assay. Type of assay: cell-based.
Assay [15] concerns the target T1, D(2) dopamine receptor. The assay can be described thus: Antagonist activity against human D2LR expressed in CHOK1 cells assessed as inhibition of pergolide-induced beta-arrestin translocation by beta-galactosidase based beta-arrestin recruitment assay. Type of assay: cell-based, CHO-K1.
In assay [16] the target is T2, D(3) dopamine receptor. The assay can be described thus: Displacement of [125I]IABN from human D3R expressed in HEK293 cell membranes by gamma counting method.
The target of assay [17] is T1, D(2) dopamine receptor. The assay is described as follows: Displacement of [125I]IABN from human D2LR expressed in HEK293 cell membranes by gamma counting method.
Assay [18] addresses T1, D(2) dopamine receptor. The assay can be described thus: Agonist activity at human D2R expressed in CHO cells assessed as stimulation of mitogenesis at 10 uM after 24 hrs by [3H]thymidine uptake assay relative to quinpirole. Type of assay: cell-based. In outline: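 CHOp-D2 cells grown 48–72 h, then serum-starved 24 h. Exposed to 10 μM compound in serum-free α-MEM for 24 h at 37 °C. Pulsed 2 h with 0.25 μCi [3H]thymidine, trypsinized, filtered and counted. Stimulation expressed relative to maximal quinpirole. Two independent experiments.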

In assay [19] the target is T1, D(2) dopamine receptor. The assay is described as follows: Antagonist activity against human D2R expressed in CHO cells assessed as inhibition of quinpirole-induced mitogenesis after 24 hrs by [3H]thymidine uptake assay. In kind it is cell-based. In outline:
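Serum-starved CHOp-D2 or CHOp-D3 cells given serial dilutions of test compound plus quinpirole (30 nM final). Incubated at 37 °C for 24 h (D2) or 16 h (D3). Then 2 h [3H]thymidine pulse, filtration and counting.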

The target of assay [20] is T2, D(3) dopamine receptor. The following applies: CHO, 1 uM.
For assay [21], the target named is T1, D(2) dopamine receptor. The following applies: CHO, 1 uM.
The target of assay [22] is T2, D(3) dopamine receptor. The assay is described as follows: Inverse agonist activity at D3R in human U2OS cells assessed as inhibition of basal activity at 500 nM by beta-galactosidase based beta-arrestin recruitment assay. Type of assay: cell-based.

Active and inactive are the calls of the source. The calls are words filed in the database; no cut-off is given here.

T2 sequence (P35462 whole entry): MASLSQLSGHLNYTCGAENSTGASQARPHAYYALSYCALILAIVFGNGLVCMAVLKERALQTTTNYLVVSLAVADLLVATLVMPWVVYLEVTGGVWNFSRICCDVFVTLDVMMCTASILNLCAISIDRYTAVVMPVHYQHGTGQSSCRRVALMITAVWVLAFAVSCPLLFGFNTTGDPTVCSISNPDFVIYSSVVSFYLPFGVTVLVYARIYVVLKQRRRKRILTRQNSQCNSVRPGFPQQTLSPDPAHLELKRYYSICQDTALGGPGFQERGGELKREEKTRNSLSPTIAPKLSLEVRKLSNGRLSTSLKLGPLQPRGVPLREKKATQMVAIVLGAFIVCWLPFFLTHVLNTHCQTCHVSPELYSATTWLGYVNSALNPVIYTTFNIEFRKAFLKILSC
T1 sequence (P14416 whole entry, the tested form may be a part): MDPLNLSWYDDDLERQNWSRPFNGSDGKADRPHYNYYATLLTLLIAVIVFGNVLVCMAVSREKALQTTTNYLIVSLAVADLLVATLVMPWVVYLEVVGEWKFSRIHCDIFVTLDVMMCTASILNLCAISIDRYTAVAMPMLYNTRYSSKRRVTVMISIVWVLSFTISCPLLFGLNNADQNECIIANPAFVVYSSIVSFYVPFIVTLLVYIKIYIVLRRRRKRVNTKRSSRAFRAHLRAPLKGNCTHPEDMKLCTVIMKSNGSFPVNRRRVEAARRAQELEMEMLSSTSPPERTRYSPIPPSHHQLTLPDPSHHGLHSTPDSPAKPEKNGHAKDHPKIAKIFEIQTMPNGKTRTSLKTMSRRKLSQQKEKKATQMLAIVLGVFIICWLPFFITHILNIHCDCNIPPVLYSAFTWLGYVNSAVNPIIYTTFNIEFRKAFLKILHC
Chain of D(3) dopamine receptor (Homo sapiens, UniProt P35462, S182I) (P35462 as listed by the source S182I): as the sequence (P35462 whole entry) above, with G9S, S182I counted along it
Chain of D(3) dopamine receptor (Homo sapiens, UniProt P35462, E90Q) (P35462 as listed by the source E90Q): as the sequence (P35462 whole entry) above, with G9S, E90Q counted along it
Chain of D(3) dopamine receptor (Homo sapiens, UniProt P35462, E90A) (P35462 as listed by the source E90A): as the sequence (P35462 whole entry) above, with G9S, E90A counted along it

The inhibition is the percentage by which the read-out fell short of the control. The Ki is the equilibrium dissociation constant of an inhibitor or competing ligand from its target. Lower therefore signals tighter binding. Consider `CN(C)Cc1c(C(=O)NCCCCN2CCN(c3cc(C(F)(F)F)nc(C(C)(C)C)n3)CC2)nc2ccccn12`, for which, at D(2) dopamine receptor [1], the inhibition entry was “inactive”. For the same compound, at D(2) dopamine receptor [2], the result was inactive. In the assay filed under Homo sapiens [3], the Ratio IC50 was found to be 30. Moreover, the Ratio Ki in the assay listed under Homo sapiens [4] stood at 10. Also, the Ki was 9.1 nM on D(3) dopamine receptor [5]; 191 nM at D(2) dopamine receptor [6]; 27 nM on D(3) dopamine receptor [7]; 72 nM on D(2) dopamine receptor [8]; 16 nM on D(3) dopamine receptor [9]; 16 nM at D(3) dopamine receptor [10]. Further, the Ki at D(3) dopamine receptor [11] came out at 19 nM. Further, the inhibition on D(2) dopamine receptor [12] was 8.9%; against D(2) dopamine receptor [13] it was less than 30%.

As usually defined, the IC50 is the concentration needed to halve the response being measured. Take `O=C(NCCCCN1CCN(c2cccc(Cl)c2Cl)CC1)c1cn2ccccc2n1`: at D(2) dopamine receptor [1], the inhibition entry was “inactive”. For the same compound, the result on D(2) dopamine receptor [2] was inactive. In addition, the IC50 is 0.2 nM at D(3) dopamine receptor [14], 91 nM on D(2) dopamine receptor [15] and 55 nM at D(2) dopamine receptor [19]. The Ratio IC50 in the assay filed under Homo sapiens [3] was 455. The Ki on D(3) dopamine receptor [16] is 0.3 nM; at D(2) dopamine receptor [17], 12 nM. In addition, the Ratio Ki in the assay filed under Homo sapiens [4] worked out at 40. For the same compound, the Activity at D(2) dopamine receptor [18] was less than 20%. The results for the inhibition on D(2) dopamine receptor [12], against D(3) dopamine receptor [20] and against D(2) dopamine receptor [21] were 45%, less than 30% and less than 30%, respectively.

In the case of `CN(C)Cc1c(C(=O)NCCCCN2CCN(c3cc(C(F)(F)F)nc(C(C)(C)C)n3)CC2)[nH]c2ccccc12`, the inhibition at D(3) dopamine receptor [22] is less than 21%. Moreover, the IC50 on D(3) dopamine receptor [14] stood at 14 nM; on D(2) dopamine receptor [15], 311 nM. In addition, the Ratio IC50 in the assay listed under Homo sapiens [3] worked out at 22. Moreover, the Ki on D(3) dopamine receptor [16] is 25 nM; at D(2) dopamine receptor [17], 527 nM. For the same compound, the Ratio Ki in the assay filed under Homo sapiens [4] was 21.
